{"source": "ChEMBL document CHEMBL5303300", "about": "“EUbOPEN Chemogenomics Library - Multiplex” (2023)", "key": {"U2OS": {"test_system": "U2OS", "assay": "Multiplex assay against U2OS", "assay_type": "toxicity, cell-based", "conditions": "human, number of replicates 2", "in_short": "(§1)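 Imaging took place on a CQ1 microscope at 37°C and 5% CO2 once compound had been added to live cells stained at seeding with Hoechst33342, BioTracker Green Microtubule Cytoskeleton Dye, MitoTracker Red and Annexin V Alexa Fluor 680. CellPathfinder machine-learning gating classed cells as Hoechst high-intensity objects or normal cells, classed normal cells as having healthy, pyknosed or fragmented nuclei, and classed pyknosed cells as mitotic or apoptotic. Tubulin, mitochondrial-mass and membrane-permeability phenotypes are per cents of the healthy-nucleus cells.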"}, "Fibroblast": {"test_system": "Fibroblast", "assay": "Multiplex assay against human fibroblast", "assay_type": "toxicity, cell-based", "conditions": "number of replicates 2", "in_short": "as §1"}, "[1]": {"conditions": "12 h, 1 µM, compound concentration 1 uM"}, "[2]": {"conditions": "12 h, 10 µM, compound concentration 10 uM"}, "[3]": {"conditions": "24 h, 1 µM, compound concentration 1 uM"}, "[4]": {"conditions": "24 h, 10 µM, compound concentration 10 uM"}, "[5]": {"conditions": "48 h, 1 µM, compound concentration 1 uM"}, "[6]": {"conditions": "48 h, 10 µM, compound concentration 10 uM"}}, "note": "Several values for one entry are separate records, joined by “and”; a condition that tells them apart may be missing. Equal entries are not always repeated."}
{"smiles": "COc1cccc(Cn2cc(C(=O)Nc3ccc(C)c(S(=O)(=O)N4CCOCC4)c3)c(-c3ccc(C)cc3)n2)c1", "values": [{"measurement": "Population Apoptotic (%)", "setting": "U2OS; [1]", "value": "33% and 76%"}, {"measurement": "Population Healthy Nuclei (%)", "setting": "U2OS; [1]", "value": "46% and 76%"}, {"measurement": "Population Hoechst High Intensity Objects (%)", "setting": "U2OS; [1]", "value": 0, "unit": "%"}, {"measurement": "Population Membrane Permeable-Phenotype (%)", "setting": "U2OS; [1]", "value": "7% and 0%"}, {"measurement": "Population Mitochondria Different-Phenotype (%)", "setting": "U2OS; [1]", "value": "0% and 4%"}, {"measurement": "Population Mitotic Cells (%)", "setting": "U2OS; [1]", "value": "66% and 23%"}, {"measurement": "Population Normal (%)", "setting": "U2OS; [1]", "value": 100, "unit": "%"}, {"measurement": "Population Pyknosed Nuclei (%)", "setting": "U2OS; [1]", "value": "21% and 13%"}, {"measurement": "Population Tubulin-Different-Phenotype (%)", "setting": "U2OS; [1]", "value": "38% and 54%"}, {"measurement": "Population Apoptotic (%)", "setting": "U2OS; [2]", "value": "71% and 52%"}, {"measurement": "Population Healthy Nuclei (%)", "setting": "U2OS; [2]", "value": "45% and 79%"}, {"measurement": "Population Hoechst High Intensity Objects (%)", "setting": "U2OS; [2]", "value": 0, "unit": "%"}, {"measurement": "Population Membrane Permeable-Phenotype (%)", "setting": "U2OS; [2]", "value": "47% and 38%"}, {"measurement": "Population Mitochondria Different-Phenotype (%)", "setting": "U2OS; [2]", "value": "11% and 9%"}, {"measurement": "Population Mitotic Cells (%)", "setting": "U2OS; [2]", "value": "28% and 47%"}, {"measurement": "Population Normal (%)", "setting": "U2OS; [2]", "value": 100, "unit": "%"}, {"measurement": "Population Pyknosed Nuclei (%)", "setting": "U2OS; [2]", "value": "37% and 17%"}, {"measurement": "Population Tubulin-Different-Phenotype (%)", "setting": "U2OS; [2]", "value": "88% and 90%"}, {"measurement": "Population Apoptotic (%)", "setting": "U2OS; [3]", "value": "37% and 76%"}, {"measurement": "Population Fragmented Nuclei (%)", "setting": "U2OS; [3]", "value": "24% and 8%"}, {"measurement": "Population Healthy Nuclei (%)", "setting": "U2OS; [3]", "value": "48% and 78%"}, {"measurement": "Population Hoechst High Intensity Objects (%)", "setting": "U2OS; [3]", "value": 0, "unit": "%"}, {"measurement": "Population Mitochondria Different-Phenotype (%)", "setting": "U2OS; [3]", "value": "14% and 5%"}, {"measurement": "Population Mitotic Cells (%)", "setting": "U2OS; [3]", "value": "62% and 23%"}, {"measurement": "Population Normal (%)", "setting": "U2OS; [3]", "value": "100% and 99%"}, {"measurement": "Population Pyknosed Nuclei (%)", "setting": "U2OS; [3]", "value": "27% and 13%"}, {"measurement": "Population Tubulin-Different-Phenotype (%)", "setting": "U2OS; [3]", "value": "64% and 65%"}, {"measurement": "Population Apoptotic (%)", "setting": "U2OS; [4]", "value": "60% and 72%"}, {"measurement": "Population Fragmented Nuclei (%)", "setting": "U2OS; [4]", "value": "15% and 6%"}, {"measurement": "Population Healthy Nuclei (%)", "setting": "U2OS; [4]", "value": "46% and 70%"}, {"measurement": "Population Hoechst High Intensity Objects (%)", "setting": "U2OS; [4]", "value": 0, "unit": "%"}, {"measurement": "Population Membrane Permeable-Phenotype (%)", "setting": "U2OS; [4]", "value": "44% and 47%"}, {"measurement": "Population Mitotic Cells (%)", "setting": "U2OS; [4]", "value": "40% and 27%"}, {"measurement": "Population Normal (%)", "setting": "U2OS; [4]", "value": 100, "unit": "%"}, {"measurement": "Population Pyknosed Nuclei (%)", "setting": "U2OS; [4]", "value": "38% and 23%"}, {"measurement": "Population Tubulin-Different-Phenotype (%)", "setting": "U2OS; [4]", "value": "94% and 90%"}, {"measurement": "Population Apoptotic (%)", "setting": "U2OS; [5]", "value": "45% and 67%"}, {"measurement": "Population Healthy Nuclei (%)", "setting": "U2OS; [5]", "value": "48% and 83%"}, {"measurement": "Population Hoechst High Intensity Objects (%)", "setting": "U2OS; [5]", "value": 0, "unit": "%"}, {"measurement": "Population Membrane Permeable-Phenotype (%)", "setting": "U2OS; [5]", "value": "10% and 3%"}, {"measurement": "Population Mitochondria Different-Phenotype (%)", "setting": "U2OS; [5]", "value": "10% and 4%"}, {"measurement": "Population Mitotic Cells (%)", "setting": "U2OS; [5]", "value": "54% and 32%"}, {"measurement": "Population Normal (%)", "setting": "U2OS; [5]", "value": 100, "unit": "%"}, {"measurement": "Population Pyknosed Nuclei (%)", "setting": "U2OS; [5]", "value": "26% and 12%"}, {"measurement": "Population Tubulin-Different-Phenotype (%)", "setting": "U2OS; [5]", "value": "65% and 80%"}, {"measurement": "Population Apoptotic (%)", "setting": "U2OS; [6]", "value": "73% and 70%"}, {"measurement": "Population Fragmented Nuclei (%)", "setting": "U2OS; [6]", "value": "7% and 21%"}, {"measurement": "Population Healthy Nuclei (%)", "setting": "U2OS; [6]", "value": "63% and 32%"}, {"measurement": "Population Hoechst High Intensity Objects (%)", "setting": "U2OS; [6]", "value": 0, "unit": "%"}, {"measurement": "Population Membrane Permeable-Phenotype (%)", "setting": "U2OS; [6]", "value": "56% and 33%"}, {"measurement": "Population Mitochondria Different-Phenotype (%)", "setting": "U2OS; [6]", "value": "21% and 16%"}, {"measurement": "Population Mitotic Cells (%)", "setting": "U2OS; [6]", "value": "26% and 29%"}, {"measurement": "Population Normal (%)", "setting": "U2OS; [6]", "value": "99% and 100%"}, {"measurement": "Population Pyknosed Nuclei (%)", "setting": "U2OS; [6]", "value": "28% and 45%"}, {"measurement": "Population Tubulin-Different-Phenotype (%)", "setting": "U2OS; [6]", "value": "85% and 100%"}, {"measurement": "Population Apoptotic (%)", "setting": "Fibroblast; [1]", "value": "48% and 37%"}, {"measurement": "Population Fragmented Nuclei (%)", "setting": "Fibroblast; [1]", "value": "7% and 6%"}, {"measurement": "Population Healthy Nuclei (%)", "setting": "Fibroblast; [1]", "value": "65% and 67%"}, {"measurement": "Population Hoechst High Intensity Objects (%)", "setting": "Fibroblast; [1]", "value": "0% and 1%"}, {"measurement": "Population Membrane Permeable-Phenotype (%)", "setting": "Fibroblast; [1]", "value": "13% and 10%"}, {"measurement": "Population Mitochondria Different-Phenotype (%)", "setting": "Fibroblast; [1]", "value": "2% and 3%"}, {"measurement": "Population Mitotic Cells (%)", "setting": "Fibroblast; [1]", "value": "51% and 62%"}, {"measurement": "Population Normal (%)", "setting": "Fibroblast; [1]", "value": "100% and 98%"}, {"measurement": "Population Pyknosed Nuclei (%)", "setting": "Fibroblast; [1]", "value": "26% and 27%"}, {"measurement": "Population Tubulin-Different-Phenotype (%)", "setting": "Fibroblast; [1]", "value": "44% and 39%"}, {"measurement": "Total Cell Count", "setting": "Fibroblast; [1]", "value": "152 and 203"}, {"measurement": "Population Apoptotic (%)", "setting": "Fibroblast; [2]", "value": "39% and 45%"}, {"measurement": "Population Fragmented Nuclei (%)", "setting": "Fibroblast; [2]", "value": "6% and 7%"}, {"measurement": "Population Healthy Nuclei (%)", "setting": "Fibroblast; [2]", "value": "63% and 53%"}, {"measurement": "Population Hoechst High Intensity Objects (%)", "setting": "Fibroblast; [2]", "value": "0% and 1%"}, {"measurement": "Population Membrane Permeable-Phenotype (%)", "setting": "Fibroblast; [2]", "value": "21% and 28%"}, {"measurement": "Population Mitochondria Different-Phenotype (%)", "setting": "Fibroblast; [2]", "value": "2% and 1%"}, {"measurement": "Population Mitotic Cells (%)", "setting": "Fibroblast; [2]", "value": "60% and 54%"}, {"measurement": "Population Normal (%)", "setting": "Fibroblast; [2]", "value": "100% and 98%"}, {"measurement": "Population Pyknosed Nuclei (%)", "setting": "Fibroblast; [2]", "value": "29% and 38%"}, {"measurement": "Population Tubulin-Different-Phenotype (%)", "setting": "Fibroblast; [2]", "value": "93% and 85%"}, {"measurement": "Total Cell Count", "setting": "Fibroblast; [2]", "value": "191 and 229"}, {"measurement": "Population Apoptotic (%)", "setting": "Fibroblast; [3]", "value": "57% and 42%"}, {"measurement": "Population Fragmented Nuclei (%)", "setting": "Fibroblast; [3]", "value": "9% and 10%"}, {"measurement": "Population Healthy Nuclei (%)", "setting": "Fibroblast; [3]", "value": "64% and 59%"}, {"measurement": "Population Hoechst High Intensity Objects (%)", "setting": "Fibroblast; [3]", "value": 0, "unit": "%"}, {"measurement": "Population Membrane Permeable-Phenotype (%)", "setting": "Fibroblast; [3]", "value": "13% and 9%"}, {"measurement": "Population Mitochondria Different-Phenotype (%)", "setting": "Fibroblast; [3]", "value": "1% and 3%"}, {"measurement": "Population Mitotic Cells (%)", "setting": "Fibroblast; [3]", "value": "42% and 57%"}, {"measurement": "Population Normal (%)", "setting": "Fibroblast; [3]", "value": 100, "unit": "%"}, {"measurement": "Population Pyknosed Nuclei (%)", "setting": "Fibroblast; [3]", "value": "25% and 30%"}, {"measurement": "Population Tubulin-Different-Phenotype (%)", "setting": "Fibroblast; [3]", "value": "44% and 38%"}, {"measurement": "Total Cell Count", "setting": "Fibroblast; [3]", "value": "162 and 205"}, {"measurement": "Population Apoptotic (%)", "setting": "Fibroblast; [4]", "value": "66% and 67%"}, {"measurement": "Population Fragmented Nuclei (%)", "setting": "Fibroblast; [4]", "value": 9, "unit": "%"}, {"measurement": "Population Healthy Nuclei (%)", "setting": "Fibroblast; [4]", "value": "70% and 57%"}, {"measurement": "Population Hoechst High Intensity Objects (%)", "setting": "Fibroblast; [4]", "value": "0% and 1%"}, {"measurement": "Population Membrane Permeable-Phenotype (%)", "setting": "Fibroblast; [4]", "value": "14% and 20%"}]}
